Laboratory results reported in ChEMBL document CHEMBL4138239, “Anti-inflammatory Dimeric 2-(2-Phenylethyl)chromones from the Resinous Wood of Aquilaria sinensis” (J Nat Prod, 2018).

How the values were obtained:
RAW264.7 [1] = assay: Antiinflammatory activity in mouse RAW264.7 cells assessed as inhibition of LPS-induced nitric oxide production after 24 hrs by Griess assay; format: functional, cell-based; conditions: RAW264.7, 24 h
Procedure, shortened: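 RAW264.7 cells were obtained from the Peking Union Medical College Cell Bank and stimulated with LPS. Nitric oxide production was measured in the presence of test compounds. Compounds were made as DMSO stocks, with final DMSO below 0.2%. IC50 values are given as mean ± SD of three independent experiments. A positive control was included.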

RAW264.7 [2] = assay: Cytotoxicity against mouse RAW264.7 cells assessed as effect on cell viability up to 80 uM after 24 hrs by MTT assay; format: cell-based; conditions: raw264.7, 24 h
Procedure, shortened: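 Viability or proliferation of RAW264.7 cells was measured by MTT. Compounds were tested at up to 80 μM alongside LPS treatment for 24 h. They were made as DMSO stocks, with final DMSO below 0.2%. The assay was run to test whether lower NO reflected loss of cells.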

SMILES | IC50 (RAW264.7 [1]) [µM] | Activity (RAW264.7 [2])
COc1ccc2oc(CCc3ccc4c(c3)O[C@H]3[C@H](O)[C@@H]4c4c(oc(CCc5ccccc5)cc4=O)[C@@H]3O)cc(=O)c2c1 | 12 | Non-Toxic
COc1ccc(CCc2cc(=O)c3c(o2)[C@@H](O)[C@@H]2Oc4ccc5oc(CCc6ccccc6)cc(=O)c5c4[C@H]3[C@@H]2O)cc1 | 9.3 | Non-Toxic
COc1ccc2oc(CCc3ccc(OC)c4c3[C@@H]3c5c(oc(CCc6ccccc6)cc5=O)[C@@H](O)[C@H](O4)[C@H]3O)cc(=O)c2c1 | 8.5 | Non-Toxic
O=c1cc(CCc2ccccc2)oc2c1[C@@H]1c3ccc4c(=O)cc(CCc5ccccc5)oc4c3O[C@@H]([C@@H]1O)[C@H]2O | 8.6 | Non-Toxic
COc1ccc2oc(CCc3ccc(OC)c4c3[C@H]3c5c(oc(CCc6ccccc6)cc5=O)[C@H](O)[C@@H](O4)[C@@H]3O)cc(=O)c2c1 | 8.5 | Non-Toxic
COc1ccc(CCc2cc(=O)c3c(O)c(O)c(O)c(Cl)c3o2)cc1 | 4.4 | –
COc1ccc(CCc2cc(=O)c3c(o2)[C@H](O)[C@H]2Oc4c(OC)ccc(CCc5cc(=O)c6cc(OC)ccc6o5)c4[C@@H]3[C@H]2O)cc1 | 7 | Non-Toxic
COc1ccc(CCc2cc(=O)c3c(o2)[C@@H](O)[C@@H]2Oc4c(c(O)cc5c(=O)cc(CCc6ccc(OC)cc6)oc45)[C@H]3[C@@H]2O)cc1 | 10.5 | Non-Toxic

The next lines start with results.

IC50 (RAW264.7 [1]) [µM] | SMILES | Activity (RAW264.7 [2])
8.8 | O=c1cc(CCc2ccccc2)oc2c1[C@H]1c3ccc4c(=O)cc(CCc5ccccc5)oc4c3O[C@H]([C@H]1O)[C@@H]2O | Non-Toxic
7.6 | O=c1cc(CCc2ccccc2)oc2c1[C@H]1c3c(ccc4oc(CCc5ccccc5)cc(=O)c34)O[C@H]([C@H]1O)[C@@H]2O | Non-Toxic
11.5 | O=c1cc(CCc2ccccc2)oc2c1[C@@H]1c3c(ccc4oc(CCc5ccccc5)cc(=O)c34)O[C@@H]([C@@H]1O)[C@H]2O | Non-Toxic
